# Legend:
# [1] = Half-life for disappearance of compound from dog whole blood; type: ADME, organism-based, Canis lupus familiaris
# Outline: (§1)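 Freshly collected whole blood, or 10% w/v brain homogenate in pH 7.4 phosphate buffer (ionic strength 0.15), was prewarmed to 37 °C. Compound was spiked from an 8 mM DMSO stock to 40 µM final. Timed samples were quenched in 8% DMSO/acetonitrile, centrifuged, filtered and analyzed by reversed-phase C8 HPLC with UV detection. K came from linear regression of log peak height versus time, with t1/2 derived from it. Values are mean ± SE of three determinations in different animal samples.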
# [2] = Half-life for disappearance of compound from rat 10% brain homogenate; type: ADME; outline: as §1
# [3] = Half-life for disappearance of compound from rat whole blood; type: ADME, organism-based; outline: as §1
# Canis familiaris = organism: Canis familiaris; test: Pseudo first-order rate constant (K) for disappearance of compound from dog whole blood; type: ADME, organism-based, Canis lupus familiaris; outline: as §1
# Rattus norvegicus = organism: Rattus norvegicus; test: Pseudo first-order rate constant (K) for disappearance of compound from rat 10% brain homogenate; type: ADME
# Outline: (§2)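 Freshly collected whole blood (rat trunk blood; rabbit) or 10% w/v brain homogenate made in pH 7.4 phosphate buffer (μ = 0.15), prewarmed to 37 °C. Compound added from 8 mM DMSO stock to a final 40 μM. Timed 0.3 mL samples were quenched in 8% DMSO/acetonitrile, centrifuged, filtered and analysed by reversed-phase C8 HPLC-UV. K came from linear regression of log peak height versus time; n=3 animal samples.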
# [4] = Pseudo first-order rate constant (K) for disappearance of compound from rat whole blood; type: ADME, tissue-based; outline: as §2
# [5] = Half-life for disappearance of compound from rabbit 10% brain homogenate; type: ADME, Oryctolagus cuniculus; outline: as §1
# Oryctolagus cuniculus = organism: Oryctolagus cuniculus; test: Pseudo first-order rate constant (K) for disappearance of compound from rabbit 10% brain homogenate; type: ADME; outline: as §2
half-life [1] [min],half-life [2] [min],half-life [3] [min],K (Canis familiaris) [min⁻¹],K (Rattus norvegicus) [min⁻¹],K [4] [min⁻¹],half-life [5] [min],K (Oryctolagus cuniculus) [min⁻¹],SMILES
13.5,73.4,6,0.051,0.01,0.115,,,C[n+]1cc(C(=O)NCCOC(=O)C2N3C(=O)C(NC(=O)Cc4ccccc4)C3SC2(C)C)c2ccccc2c1.[I-] (stereo not given)
,0.6,,,0.949,,0.5,1.366,C[n+]1cccc(C(=O)OCOC(=O)C2N3C(=O)C(NC(=O)Cc4ccccc4)C3SC2(C)C)c1.[I-] (stereo not given)
